Experimental data: ChEMBL document CHEMBL5356943, “Development of anti-HBV agents targeting HBV capsid proteins” (RSC Med Chem, 2023)

Legend:
[1] = (§1) Ratio of compound EC50 to N-((5-bromopyridin-2-yl)carbamothioyl)-4-chlorobenzamide EC50 for antiviral activity against Hepatitis B virus genotype C infected in chimeric humanized liver mouse model PXB cells assessed as inhibition of HBsAg level treated with infected cells on day 2 and measured on day 12 to 14 by ELISA; assay type: functional; conditions: time 10-12 day
Outline: (§2)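 PXB hepatocytes received serially diluted compound on day 2 and HBV genotype C on day 0. After 20–28 h, cells were washed and compound-containing medium renewed. Supernatant antigen on days 12–14 was measured by ELISA to give EC50 (50% antigen reduction). Each value is expressed as a ratio to the EC50 of the parent lead compound in the same antigen assay.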

[2] = Cytotoxicity against human HepG2 cells assessed as reduction in cell viability incubated for 7 days by MTT assay; assay type: toxicity, cell-based; conditions: time 7 day
Outline: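 HepG2 (human hepatocellular carcinoma) viability by MTT assay, optical density read on a kinetic microplate reader. CC50 is the concentration giving 50% reduction of viability. Mean of at least two independent experiments.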

[3] = as §1, with “HBcrAg” for “HBsAg”; assay type: functional; conditions: time 10-12 day; outline: as §2
[4] = Cytotoxicity against human Huh-7 cells assessed as reduction in cell viability by MTT assay; assay type: toxicity, cell-based
Outline: (§3)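 Each cell line cultured with serially diluted compound, then viability measured by MTT assay on a microplate reader. CC50 is the concentration giving 50% reduction of viability.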

[5] = Cytotoxicity against human LI90 cells assessed as reduction in cell viability by MTT assay; assay type: toxicity, cell-based; outline: as §3
[6] = Cytotoxicity against human RBE cells assessed as reduction in cell viability by MTT assay; assay type: toxicity, cell-based; outline: as §3
[7] = Cytotoxicity against human HLE cells assessed as reduction in cell viability by MTT assay; assay type: toxicity, cell-based; outline: as §3
[8] = Cytotoxicity against human SSP-25 cells assessed as reduction in cell viability by MTT assay; assay type: toxicity, cell-based; outline: as §3
[9] = Cytotoxicity against human HuCCT-1 cells assessed as reduction in cell viability by MTT assay; assay type: toxicity, cell-based; outline: as §3
[10] = Cytotoxicity against human G415 cells assessed as reduction in cell viability by MTT assay; assay type: toxicity, cell-based; outline: as §3
[11] = Cytotoxicity against human Li-7 cells assessed as reduction in cell viability by MTT assay; assay type: toxicity, cell-based; outline: as §3
Hepatitis B virus [12] = test: Antiviral activity against Hepatitis B virus genotype C infected in chimeric humanized liver mouse model PXB cells assessed as inhibition of HBcrAg level treated with infected cells on day 2 and measured on day 12 to 14 by ELISA; assay type: functional, organism-based
Outline: (§4)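 Human hepatocytes (PXB cells) from chimeric humanized-liver mice were seeded in 96-well plates, with serially diluted compound in fresh medium added on day 2. HBV genotype C was added on day 0. After 20–28 h, cells were PBS-washed and medium plus compound replenished. Supernatants were harvested on days 12–14, and antigen was quantified by ELISA. EC50 is the concentration giving 50% antigen reduction.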

Hepatitis B virus [13] = test: Antiviral activity against Hepatitis B virus genotype C infected in chimeric humanized liver mouse model PXB cells assessed as inhibition of HBsAg level treated with infected cells on day 2 and measured on day 12 to 14 by ELISA; assay type: functional, organism-based; outline: as §4

| SMILES | Ratio EC50 [1] | CC50 at 168 h [2] [µM] | Ratio EC50 [3] | other results |
| --- | --- | --- | --- | --- |
| O=C(NC(=S)Nc1ccc(Br)cn1)c1ccc(Br)cc1 | >4.8 | 41.8 | >12 | – |
| O=C(NC(=S)Nc1ccc(C(F)(F)F)cn1)c1ccc(O)cc1 | >4.8 | 23.7 | 0.86 | – |
| O=C(NC(=S)Nc1ccc(Br)cn1)c1ccc(C(F)(F)F)cc1 | 0.63 | > 100 | 1.7 | CC50 [4]: 92.7 µM; CC50 [5]: 62.1 µM; CC50 [6]: 81.1 µM; CC50 [7]: > 100 µM; CC50 [8]: 76.3 µM; CC50 [9]: > 100 µM; CC50 [10]: > 100 µM; CC50 [11]: > 100 µM |
| CC(C)c1ccc(C(=O)NC(=S)Nc2ccc(C(F)(F)F)cn2)cc1 | >4.8 | 61.9 | >12 | – |
| O=C(NC(=S)Nc1ccc(Cl)cn1)c1ccc(Cl)cc1 | 6.9 | 66.3 | 7.5 | – |
| COc1ccc(C(=O)NC(=S)Nc2ccc(C(F)(F)F)cn2)cc1 | >4.8 | 75.9 | >12 | – |
| O=C(NC(=S)Nc1cc2ccccc2cn1)c1ccc(Cl)cc1 | 31 | 79.1 | 2.9 | – |
| O=C(NC(=S)Nc1ccc(Br)cn1)c1ccc(Cl)cc1 | – | > 100 | – | EC50 (Hepatitis B virus [12]): 0.044 µM; EC50 (Hepatitis B virus [13]): 0.69 µM |
| Cc1ccc(C(=O)NC(=S)Nc2ccc(C(F)(F)F)cn2)cc1 | >4.8 | 89.8 | >12 | – |
| O=C(NC(=S)Nc1cc(-c2ccccc2)c(C(F)(F)F)cn1)c1ccc(Cl)cc1 | 11 | > 100 | 22 | – |
| O=C(NC(=S)Nc1ccc(C(F)(F)F)cn1)c1ccc(Cl)cc1 | 0.005 | > 100 | 0.032 | CC50 [4]: > 100 µM; CC50 [5]: > 100 µM; CC50 [6]: > 100 µM; CC50 [7]: > 100 µM; CC50 [8]: 61.3 µM; CC50 [9]: > 100 µM; CC50 [10]: > 100 µM; CC50 [11]: > 100 µM |
| O=C(NC(=S)Nc1ccc(C(F)(F)F)cn1)c1ccc(C(F)(F)F)cc1 | >2.9 | > 100 | 16 | – |
| CC(C)(C)c1ccc(C(=O)NC(=S)Nc2ccc(C(F)(F)F)cn2)cc1 | >4.8 | > 100 | >12 | – |
| O=C(NC(=S)Nc1ccc(C(F)(F)F)cn1)c1ccc(I)cc1 | >4.8 | > 100 | >12 | – |
| O=C(NC(=S)Nc1ccc(C(F)(F)F)cn1)c1ccc([N+](=O)[O-])cc1 | 0.37 | > 100 | 2.7 | – |
| O=C(NC(=S)Nc1ccc(F)cn1)c1ccc(Cl)cc1 | 8.1 | > 100 | 6.2 | – |
| O=C(NC(=S)Nc1ccc(C(F)(F)F)cn1)c1ccc(Br)cc1 | 2.7 | > 100 | 3.8 | – |
| O=C(NC(=S)Nc1ccc(C(F)(F)F)cn1)c1ccc(F)cc1 | >4.8 | 42.2 | >12 | – |
| Cc1ccc(NC(=S)NC(=O)c2ccc(Cl)cc2)nc1 | 3.8 | 43.8 | 3.7 | – |
| O=C(NC(=S)Nc1ccc([N+](=O)[O-])cn1)c1ccc(Cl)cc1 | 12 | > 100 | 20 | – |
| O=C(NC(=S)Nc1ccccn1)c1ccc(Cl)cc1 | 5.5 | 26.8 | 7.6 | – |
| C[C@H](Cn1cnc2c(N)ncnc21)OCP(=O)(O)O [TENOFOVIR ANHYDROUS] | – | – | – | EC50 (Hepatitis B virus [12]): 0.36 µM; EC50 (Hepatitis B virus [13]): > 2 µM |
